From ChEMBL document CHEMBL1151808, “Substrate promiscuity of the cyclic dipeptide prenyltransferases from Aspergillus fumigatus ( section sign)” (J Nat Prod, 2009)
Activity calls are given as the source filed them. The rule behind the calls is not given here.

What was measured:
[1] = system: Aspergillus fumigatus; test: Activity at 1.62 uM Aspergillus fumigatus CdpNPT assessed as compound conversion rate at 1 mM after 16 hrs by HPLC analysis in presence of dimethylallyl diphosphate relative to L-tryptophan
Summary of the method: (§1)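 His6-CdpNPT (1.62 µM) or His6-FtmPT1 (1.68 µM) with 1 mM tryptophan derivative and 2 mM DMAPP in Tris-HCl pH 7.5/CaCl2, 37 °C for 2 or 16 h. MeOH quench, then RP18 HPLC with 30–70% MeOH gradient. Conversion expressed relative to L-tryptophan; two independent assays.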

[2] = system: Aspergillus fumigatus; test: Activity at 1.62 uM Aspergillus fumigatus CdpNPT assessed as compound conversion rate at 1 mM after 2 hrs by HPLC analysis in presence of dimethylallyl diphosphate relative to L-tryptophan; summary of the method: as §1
[3] = target: Tryprostatin B synthase ftmPT1 (Aspergillus fumigatus) (UniProt Q4WAW7); test: Activity at 1.68 uM Aspergillus fumigatus FtmPT1 assessed as compound conversion rate at 1 mM after 2 hrs by HPLC analysis in presence of dimethylallyl diphosphate relative to L-tryptophan; summary of the method: as §1
[4] = target: Tryprostatin B synthase ftmPT1 (Aspergillus fumigatus) (UniProt Q4WAW7); test: Activity at 1.68 uM Aspergillus fumigatus FtmPT1 assessed as compound conversion rate at 1 mM after 16 hrs by HPLC analysis in presence of dimethylallyl diphosphate relative to L-tryptophan; summary of the method: as §1
[5] = target: Tryprostatin B synthase ftmPT1 (Aspergillus fumigatus) (UniProt Q4WAW7); test: Activity at 0.28 uM Aspergillus fumigatus FtmPT1 assessed as compound conversion at 1 mM after 2 hrs by HPLC analysis in presence of dimethylallyl diphosphate
Summary of the method: (§2)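 Performed in 50 mM Tris-HCl (pH 7.5) with 10 mM CaCl2, 1 mM tryptophan or derivative, and 2 mM DMAPP, using purified His6-tagged recombinant enzyme at 37 °C. Reactions were stopped with an equal volume of MeOH and protein removed by centrifugation. Products were quantified by RP18 HPLC as the conversion rate of substrate. Two independent assays were run.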

[6] = target: Tryprostatin B synthase ftmPT1 (Aspergillus fumigatus) (UniProt Q4WAW7); test: Activity at 1.68 uM Aspergillus fumigatus FtmPT1 assessed as compound conversion at 1 mM after 2 hrs by HPLC analysis in presence of dimethylallyl diphosphate
[7] = target: Tryprostatin B synthase ftmPT1 (Aspergillus fumigatus) (UniProt Q4WAW7); test: Activity at 0.54 uM Aspergillus fumigatus FtmPT1 assessed as compound conversion at 1 mM after 2 hrs by HPLC analysis in presence of dimethylallyl diphosphate; summary of the method: as §2
[8] = target: Tryprostatin B synthase ftmPT1 (Aspergillus fumigatus) (UniProt Q4WAW7); test: Ratio Kcat to Km for Aspergillus fumigatus FtmPT1 by HPLC analysis relative to L-tryptophan
[9] = system: Aspergillus fumigatus; test: Ratio Kcat to Km for Aspergillus fumigatus CdpNPT by HPLC analysis relative to L-tryptophan
Summary of the method: (§3)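 Kinetics: 2 mM DMAPP (final) with L-tryptophan up to 5 mM, or cyclic dipeptides, in Tris-HCl pH 7.5/CaCl2 at 37 °C. Products quantified by HPLC. Km and kcat from Lineweaver-Burk and Hanes-Woolf plots; kcat/Km expressed as ratio to L-tryptophan.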

[10] = system: Aspergillus fumigatus; test: Activity at 0.54 uM Aspergillus fumigatus CdpNPT assessed as compound conversion rate at 1 mM after 2 hrs by HPLC analysis in presence of dimethylallyl diphosphate
Summary of the method: (§4)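 Recombinant His6-CdpNPT (0.11–1.62 µM) with 1 mM substrate and 2 mM DMAPP in 50 mM Tris-HCl pH 7.5, 10 mM CaCl2, 100 µL, 37 °C for 2 h. Heat-inactivated enzyme served as control. Stopped with MeOH, protein spun off, products read by RP18 HPLC as peaks and retention times, conversion from peak areas.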

[11] = system: Aspergillus fumigatus; test: Activity at 0.11 to 1.62 uM Aspergillus fumigatus CdpNPT assessed as product formation at 1 mM after 2 hrs by HPLC analysis; summary of the method: as §4
[12] = system: Aspergillus fumigatus; test: Activity at Aspergillus fumigatus CdpNPT by HPLC analysis; summary of the method: as §3
[13] = system: Aspergillus fumigatus; test: Activity at 0.28 uM Aspergillus fumigatus CdpNPT assessed as compound conversion rate at 1 mM after 2 hrs by HPLC analysis in presence of dimethylallyl diphosphate; summary of the method: as §4
[14] = system: Aspergillus fumigatus; test: Activity at 0.11 uM Aspergillus fumigatus CdpNPT assessed as compound conversion rate at 1 mM after 2 hrs by HPLC analysis in presence of dimethylallyl diphosphate; summary of the method: as §4
[15] = system: Aspergillus fumigatus; test: Activity at 1.62 uM Aspergillus fumigatus CdpNPT assessed as compound conversion rate after 2 hrs by HPLC analysis; summary of the method: as §4
[16] = system: Aspergillus fumigatus; test: Activity at 1.62 uM Aspergillus fumigatus CdpNPT assessed as compound retention time after 2 hrs by HPLC analysis; summary of the method: as §4
[17] = target: Tryprostatin B synthase ftmPT1 (Aspergillus fumigatus) (UniProt Q4WAW7); test: Activity at 1.12 uM Aspergillus fumigatus FtmPT1 assessed as compound retention time after 2 hrs by HPLC analysis
Summary of the method: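 His6-FtmPT1 at 1.12 µM, 100 µL, in 50 mM Tris-HCl pH 7.5, 10 mM CaCl2 with DMAPP, 37 °C for 2 h. HPLC product retention time recorded.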

[18] = system: Aspergillus fumigatus; test: Activity at 1.62 uM Aspergillus fumigatus CdpNPT assessed as compound conversion rate at 1 mM after 2 hrs by HPLC analysis in presence of dimethylallyl diphosphate; summary of the method: as §2
[19] = target: Tryprostatin B synthase ftmPT1 (Aspergillus fumigatus) (UniProt Q4WAW7); test: Activity at 1.12 uM Aspergillus fumigatus FtmPT1 assessed as compound conversion rate at 1 mM after 16 hrs by HPLC analysis in presence of dimethylallyl diphosphate; summary of the method: as §2

Chain of Tryprostatin B synthase ftmPT1 (Aspergillus fumigatus) (Q4WAW7 whole entry): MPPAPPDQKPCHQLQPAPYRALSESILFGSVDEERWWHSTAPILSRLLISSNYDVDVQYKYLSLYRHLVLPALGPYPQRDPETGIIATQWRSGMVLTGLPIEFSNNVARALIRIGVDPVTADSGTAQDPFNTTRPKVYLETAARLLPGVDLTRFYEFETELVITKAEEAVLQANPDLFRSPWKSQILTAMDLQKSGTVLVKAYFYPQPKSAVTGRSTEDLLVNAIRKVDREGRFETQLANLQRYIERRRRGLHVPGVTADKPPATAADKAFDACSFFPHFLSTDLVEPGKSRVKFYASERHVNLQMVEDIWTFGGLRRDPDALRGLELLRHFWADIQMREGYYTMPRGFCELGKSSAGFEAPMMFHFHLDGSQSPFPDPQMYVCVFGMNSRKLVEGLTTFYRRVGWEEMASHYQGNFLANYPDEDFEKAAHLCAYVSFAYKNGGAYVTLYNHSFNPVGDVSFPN

Row | Structure (SMILES) | Activity [1] | Activity [2] | Activity [3] | Activity [4] | further results
1 | N[C@@H](Cc1c[nH]c2ccc(O)cc12)C(=O)O | < 0.3% | < 0.8% | < 1.3% | < 0.3% | –
2 | Cc1ccc2[nH]cc(CC(N)C(=O)O)c2c1 (racemic) | 20.2% | < 1.5% | < 2.4% | 10.3% | –
3 | CN[C@@H](Cc1c[nH]c2ccccc12)C(=O)O | 114% | 126% | < 3.7% | 29.4% | –
4 | NC(Cc1c[nH]c2cc(F)ccc12)C(=O)O (racemic) | 13.8% | 17.7% | 55.1% | 55.5% | –
5 | O=C1N[C@@H](Cc2c[nH]c3ccccc23)C(=O)N2CCC[C@@H]12 | – | – | – | – | Activity [5]: Active; Activity [6]: Active; Activity [7]: Active; Ratio [8]: 675
6 | N[C@@H](Cc1c[nH]c2ccc(F)cc12)C(=O)O | 1.9% | < 0.7% | < 1.2% | 4.3% | –
7 | O=C1N[C@H](Cc2c[nH]c3ccccc23)C(=O)N[C@H]1Cc1ccc(O)cc1 | – | – | – | – | Ratio [9]: 598; Activity [10]: Active; Activity [11]: Active; Km [12]: 128 µM; kcat [12]: 0.46 s⁻¹; Activity [13]: Active; Activity [14]: Active
8 | CC(N)(Cc1c[nH]c2ccccc12)C(=O)O (racemic) | 24.5% | 25% | < 2.3% | 1% | –
9 | N[C@H](CC(=O)O)Cc1c[nH]c2ccccc12 | < 1.1% | < 3.4% | < 5.5% | < 1.1% | –
10 | N[C@@H](Cc1c[nH]c2ccccc12)C(=O)O | – | – | – | – | Activity [15]: 18.1%; Activity [11]: Active; Activity [16]: 16.5 min; Km [12]: 830 µM; kcat [12]: 0.005 s⁻¹; Activity [17]: 13.9 min
11 | NCCc1c[nH]c2ccccc12 | < 1% | < 3.3% | < 5.3% | < 1.1% | –
12 | NC(Cc1c[nH]c2ccc(Br)cc12)C(=O)O (racemic) | < 0.4% | < 1.2% | < 1.9% | < 0.4% | –
13 | Cc1cccc2c(CC(N)C(=O)O)c[nH]c12 (racemic) | 37.9% | 50.6% | 76.4% | 64.1% | –
14 | O=C(O)Cc1c[nH]c2ccccc12 | 45.3% | < 1.7% | < 2.8% | < 0.6% | –
15 | Cn1cc(CC(N)C(=O)O)c2ccccc21 (racemic) | < 0.3% | < 1.1% | < 1.7% | < 0.3% | –
16 | N[C@@H](Cc1ccc(O)cc1)C(=O)O | – | – | – | – | Activity [18]: inactive; Activity [19]: inactive
17 | Cc1ccc2c(CC(N)C(=O)O)c[nH]c2c1 (racemic) | 13.5% | < 0.9% | 148% | 96% | –
18 | Cc1cccc2[nH]cc(CC(N)C(=O)O)c12 (racemic) | 61.4% | 72.6% | 16% | 19.4% | –
